The list is not random: actives were taken first. Their share in the collection is about 3.7%.
hERG rescue – hERG (human) protection from proarrhythmic block | hit rate 0.51% among 310,000 | AID 1511 | Q12809 | CHO-hERG, FluxOR thallium flux, dofetilide IC70 present | activation (rescue from dofetilide block), less the hit threshold, % at 10 µM;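 active means activation above the mean of controls blocked by dofetilide plus 5 SD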;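 further: thallium influx through hERG after potassium depolarization seen as dye fluorescence rise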
KCNQ1 pot – potentiators or activators of human KCNQ1 potassium channel; P51787; CHO-K1 KCNQ1, thallium flux FluxOR fluorescence; active compounds read high; B-score at 10 µM; hit rate 0.35% among 310,000;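 active means fluorescence ratio B-score, a plate-corrected score, at least three library SD, with initial intensity B-score within 5 SD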
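Medium – assay buffer, equal DMSO in all wells · Material – CHO-K1 cell line with stable KCNQ1 potassium channel expression · Signal – kinetic FluxOR thallium fluorescence, 10-s 1-Hz baseline, 110-s post-stimulus read · Compound – single concentration per compound, DMSO matched to controls · Schedule – 37 °C overnight plating, 90-min dark dye load, 20-min compound pretreatment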
Kir21 inh – blocks the mouse Kir2.1 inward-rectifier potassium channel. hit rate 0.85% among 310,000. HEK293-Kir2.1, FluxOR thallium flux fluorescence; active compounds read low. P35561. B-score at 10 µM;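 active means fluorescence ratio B-score at or below minus 3 SD of library scores, with starting-brightness B-score within 2 SD, cut at about -4.2 in these data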;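 further: channel flux triggered by added potassium and thallium sulfate stimulus; B-score of peak minus minimum fluorescence over baseline after thallium stimulus; more negative B-score means stronger Kir2.1 block with less thallium influx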
KCNQ1 inh – human KCNQ1 channel inhibition. B-score at 10 µM. hit rate 1.3% among 310,000. CHO-K1 KCNQ1, FluxOR thallium flux fluorescence; active compounds read high. AID 2642. P51787;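 active means compounds whose thallium flux B-score, printed positive for inhibition, exceeds three library SD while starting fluorescence stays within three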;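 further: channel opened by potassium depolarization with thallium stimulus after 20 min compound exposure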
KCNK9 inh – inhibitors of human KCNK9 two-pore domain potassium channel | hit rate 1.2% among 310,000 | B-score at 10 µM | Q9NPC2 | AID 488922 | HEK293 KCNK9, FluxOR thallium flux fluorescence; active compounds read low;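 active means ratio B-score over 3 SD below the library mean, with starting fluorescence within 5 SD of its mean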;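 further: negative B-score means less thallium flux so channel inhibition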
KCNK3 inh – human KCNK3 channel inhibition, primary screen; O14649; hit rate 0.84% among 340,000; CHO-KCNK3 thallium flux, FluxOR fluorescence; active compounds read low; B-score at 10 µM;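 active means B-score under library mean minus 4 SD, starting fluorescence ratio at most library mean plus 5 SD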;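 further: more negative B-score means stronger inhibition of thallium flux through KCNK3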
Starred values were filed as active, the others as inactive; i = inactive; . = no result given.

SMILES	hERG rescue	KCNQ1 pot	Kir21 inh	KCNQ1 inh	KCNK9 inh	KCNK3 inh
COc1cccc(CN(C)C(=O)c2sccc2-c2ccccc2)c1OC	-9	i	-3.6	i	i	i
Cc1ccc2c(CSc3nc4ccccc4c(=O)n3CCCO)cc(=O)oc2c1	.	.	.	.	.	-9.1*
COC(=O)C1=C(C)N(Cc2ccccc2)C(=NCc2ccccc2)N[C@H]1c1cccc(F)c1	-18	i	-8.8*	i	i	i
CCCCN(C(=O)CCn1c(=O)oc2ccccc21)c1ccccc1	-9	i	-8.2*	i	i	i
O=C(C=Cc1cccc(O)c1)c1ccccc1O	.	.	.	.	.	-9.9*
Cn1c(=O)nc2n(Cc3ccccc3)c3ccccc3cc-2c1=O	-5	8*	-0.15	i	i	i
Cc1ccccc1Nc1nc(-c2sc(NC(=O)c3ccc([N+](=O)[O-])cc3)nc2C)cs1	-12	i	1.5	7*	i	.
Cc1ccc2nc(SCC(=O)N3CCCCC3)nc(=O)n2c1	-10	i	-0.17	i	i	i
O=C(Nc1ccccc1Cl)c1cc2ccccc2o/c1=N\O	-11	i	1.3	i	i	i
O=C(c1cc2nc(-c3ccc(Cl)cc3)cc(C(F)(F)F)n2n1)N1CCOCC1	46*	i	-0.16	i	i	i
Cc1c(C)n(Cc2ccccc2)c2ccc(C(=O)OCCCN(C)C)cc12	-14	i	-12*	i	i	i
Cc1cc([N+](=O)[O-])ccc1NC(=O)c1cc2ccccc2o1	-6	i	0.16	i	i	i
O=C(CN1CCN(c2ccc(Cl)cc2)CC1)Nc1cccc(F)c1	-8	i	-0.39	i	i	i
CNC(=O)c1ccccc1Nc1ccc(SC(F)F)cc1	-12	i	1	6*	i	i
COc1cccc(CNc2cc(CSc3ccc(Cl)cc3)nc(C)n2)c1	-10	i	-7.7*	i	i	i
O=C(CCSc1nnc(-c2ccccc2)o1)N1CCOCC1	-3	i	0.75	i	i	i
COc1ccc(OC)c(Nc2c3ccccc3nc3ccccc23)c1	-16	i	-4.6*	i	i	i
CC(C)(C)C(=O)Nc1cccc(OC(F)(F)C(F)Cl)c1 (centres undefined)	-1	i	-0.12	i	-7*	i
O=C(CN1C(=O)c2ccc([N+](=O)[O-])cc2C1=O)NCC1CCCO1 (centres undefined)	-4	i	1.9	i	i	i
c1ccc(-c2ccc(OCCCNC3CCCC3)cc2)cc1	-19	i	-5.8*	i	i	i
CCOC(=O)CN1C(=O)Nc2ccc(Br)cc2C1c1ccccc1 (centres undefined)	-16	i	-1.6	i	i	i
CCOCCCNc1nc2c(C)cccn2c(=O)c1/C=C1\SC(=S)N(CC(C)C)C1=O	-12	i	0.19	i	i	i
COc1ccc(NC(=O)c2cc3c(=O)n(C)c4ccccc4c3s2)cc1OC	-5	i	-0.4	i	i	i
NNC(=O)c1[nH]c2ccc([N+](=O)[O-])cc2c1-c1ccccc1	-2	i	-0.66	i	i	i
COCCN(C(=O)CSc1nnc(-c2ccc(C(C)(C)C)cc2)n1N)c1c(N)n(CC(C)C)c(=O)[nH]c1=O	-8	i	0.06	i	i	i
SMILES	hERG rescue	KCNQ1 pot	Kir21 inh	KCNQ1 inh	KCNK9 inh	KCNK3 inh
O=[N+]([O-])c1ccc(S(=O)(=O)NNC(=S)NCCc2ccccc2)cc1	-2	i	0.82	i	i	i
CC1=CCC2C(=O)N(c3ccc(OC(=O)c4ccco4)cc3)C(=O)C2C1 (centres undefined)	-12	i	-7.9*	i	i	i
Cn1nnnc1SCCNCc1ccccc1OCc1ccc(Cl)cc1	-13	i	-4.3*	i	i	i
O=C(Nc1nc(-c2cccs2)cs1)c1cccc(S(=O)(=O)N2CCCCC2)c1	-10	i	0.8	i	-6.6*	i
COCCN(CC1CCCN(C2Cc3ccccc3C2)C1)C(=O)CCC(N)=O (centres undefined)	-8	i	0.87	i	i	i
Cc1ccc(NC(=O)c2ccc3c(c2)OCO3)cc1Cl	13*	i	0.77	i	i	i
COc1ccc(CNS(=O)(=O)c2ccc(F)c(C(=O)Nc3ccccc3OC)c2)cc1	-3	i	0.95	i	i	i
COc1nnc(-c2ccc(N3CCOCC3)c(NC(=O)C3CCCCC3)c2)c2ccccc12	-13	i	0.24	i	i	i
Cc1cc(C(=O)Cn2cnc3cc(F)ccc3c2=O)c(C)n1C1CC1	.	.	.	.	.	i
CC(=NC1CCCC1)c1c(C)[nH]n(-c2nc3ccccc3s2)c1=O	6.2*	i	-0.82	i	i	i
CC(=O)c1c(C)[nH]c(C(=O)OCC(=O)N(Cc2ccccc2)C(C)(C)C)c1C	.	.	.	.	.	i
COc1ccc(C)cc1NC(=O)C1CCCN(S(=O)(=O)c2cccnc2)C1 (centres undefined)	-7	i	0.04	i	i	i
C[C@@H](C(=O)CC(=O)OC(C)(C)C)[C@@H](O)c1c(F)cccc1Cl	-7	i	0.04	i	-8*	i
Cc1cccc(-n2cc(CN3CCN(c4ccccn4)CC3)c(-c3cccc(F)c3)n2)c1	-9	i	-1.3	i	i	i
COc1ccccc1C(O)(c1ccccc1)c1ccccc1OC	.	.	.	.	.	-10*
Cc1ccc2[nH]c(=O)c(COC(=O)C3CCCCC3)cc2c1	-5	i	-0.11	i	i	i
Oc1c(N=NC(=S)Nc2ccccc2F)c2ccccc2n1Cc1ccccc1	59*	10*	-1.1	i	i	i
CCN(CC)C(=O)c1nc[nH]c1C(=O)N1CCc2ccccc2C1	.	.	.	.	.	i
CC(C)c1ccc(OCC(=O)Nc2ccc3oc(=O)ccc3c2)cc1	-8	i	0	i	i	i
CN(C)Cc1nc2ccccc2c(=O)n1Cc1nc(-c2cccc([N+](=O)[O-])c2)cs1	-13	i	1.9	i	-7.6*	i
